From ChEMBL document CHEMBL4145671, “Development of Kinase-Selective, Harmine-Based DYRK1A Inhibitors that Induce Pancreatic Human β-Cell Proliferation” (J Med Chem, 2018)
Calls of active or inactive are those of the source. No cut-off for these calls is given here.

Experiments:
[1] = target: Dual specificity tyrosine-phosphorylation-regulated kinase 1A (Rattus norvegicus) (UniProt Q63470); test: Inhibition of DYRK1A in rat R7T1 cells expressing expressing NFAT2-GFP assessed as induction of NFAT2-GFP nuclear translocation at 10 uM incubated for 24 hrs by; format: cell-based
In short: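 Immortalized R7T1 rat beta cells infected with adenovirus expressing NFAT2-GFP for 48 h, then exposed to compound at 10 μM for a further 24 h. Cells imaged and NFAT2-GFP nuclear translocation scored as nuclear frequency, at least 1000 cells counted; n = 3, SEM.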

Pancreatic islet [2] = test: Induction of beta-cell proliferation in human pancreatic islets at 30 uM incubated for 96 hrs by Ki67 and insulin immunolabelling method; format: functional, cell-based
In short: (§1)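 Human islets from the NIH/NIDDK IIDP dispersed onto coverslips with Accutase, then treated with compound or vehicle (0.1% DMSO) in RPMI1640 complete medium for 96 h. Cells fixed, stained for insulin and Ki67, imaged; Ki67/insulin double-positive and total insulin-positive cells counted. Islets from 3 to 5 adult donors, at least 1000 beta cells counted per donor; n = 4–5, SEM.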

Pancreatic islet [3] = test: Induction of beta-cell proliferation in human pancreatic islets incubated for 96 hrs by Ki67 and insulin immunolabelling method; format: functional, cell-based; in short: as §1
Pancreatic islet [4] = test: Induction of beta-cell proliferation in human pancreatic islets at 10 uM incubated for 96 hrs by Ki67 and insulin immunolabelling method; format: functional, cell-based; in short: as §1
[5] = Toxicity in human pancreatic islets at 30 uM; format: cell-based; conditions: pancreatic islet
[6] = target: Cyclin-dependent kinase 8 (Homo sapiens) (UniProt P49336); test: Inhibition of human CDK8 expressed in bacterial expression system assessed as remaining enzyme activity at 10 uM by kinome scan assay
Cyclin-dependent kinase 8 (Homo sapiens), sequence (P49336 whole entry): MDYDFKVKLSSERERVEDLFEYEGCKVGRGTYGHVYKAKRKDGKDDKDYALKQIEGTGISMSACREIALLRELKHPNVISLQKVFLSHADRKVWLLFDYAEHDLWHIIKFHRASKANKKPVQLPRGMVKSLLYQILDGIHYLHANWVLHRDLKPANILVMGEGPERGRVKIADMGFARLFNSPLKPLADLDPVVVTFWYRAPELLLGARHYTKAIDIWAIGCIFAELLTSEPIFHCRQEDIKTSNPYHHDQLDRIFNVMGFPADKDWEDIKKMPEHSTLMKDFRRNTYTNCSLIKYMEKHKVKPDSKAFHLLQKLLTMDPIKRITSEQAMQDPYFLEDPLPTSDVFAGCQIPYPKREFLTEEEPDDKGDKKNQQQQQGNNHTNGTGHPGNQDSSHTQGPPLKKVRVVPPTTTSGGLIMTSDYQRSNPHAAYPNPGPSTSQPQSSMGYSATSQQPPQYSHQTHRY

[7] = target: Death-associated protein kinase 2 (Homo sapiens) (UniProt Q9UIK4); test: Inhibition of human DAPK2 expressed in bacterial expression system assessed as remaining enzyme activity at 10 uM by kinome scan assay
[8] = target: Death-associated protein kinase 3 (Homo sapiens) (UniProt O43293); test: Inhibition of human DAPK3 expressed in bacterial expression system assessed as remaining enzyme activity at 10 uM by kinome scan assay
[9] = target: TGF-beta receptor type-2 (Homo sapiens) (UniProt P37173); test: Inhibition of human TGFBR2 expressed in bacterial expression system assessed as remaining enzyme activity at 10 uM by kinome scan assay
[10] = target: Homeodomain-interacting protein kinase 1 (Homo sapiens) (UniProt Q86Z02); test: Inhibition of human HIPK1 expressed in mammalian expression system assessed as remaining enzyme activity at 10 uM by kinome scan assay
[11] = target: Serine/threonine-protein kinase pim-1 (Homo sapiens) (UniProt P11309); test: Inhibition of human PIM1 expressed in bacterial expression system assessed as remaining enzyme activity at 10 uM by kinome scan assay
Serine/threonine-protein kinase pim-1 (Homo sapiens), sequence (P11309 whole entry, looked up): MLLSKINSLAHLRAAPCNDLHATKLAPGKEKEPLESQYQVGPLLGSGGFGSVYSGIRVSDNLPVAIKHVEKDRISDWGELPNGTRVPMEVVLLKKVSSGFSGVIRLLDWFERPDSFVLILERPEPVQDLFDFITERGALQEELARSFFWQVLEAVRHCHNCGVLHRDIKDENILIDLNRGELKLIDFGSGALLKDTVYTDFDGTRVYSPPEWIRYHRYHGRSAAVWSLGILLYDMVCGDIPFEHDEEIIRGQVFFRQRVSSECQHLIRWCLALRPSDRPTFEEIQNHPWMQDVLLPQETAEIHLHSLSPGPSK

[12] = target: Cyclin-dependent kinase 7 (Homo sapiens) (UniProt P50613); test: Inhibition of human CDK7 expressed in mammalian expression system assessed as remaining enzyme activity at 10 uM by kinome scan assay
[13] = target: Homeodomain-interacting protein kinase 2 (Homo sapiens) (UniProt Q9H2X6); test: Inhibition of human HIPK2 expressed in mammalian expression system assessed as remaining enzyme activity at 10 uM by kinome scan assay
[14] = target: Ribosomal protein S6 kinase alpha-4 (Homo sapiens) (UniProt O75676); test: Inhibition of human RPS6KA4 (Kin.Dom.2-C-terminal) expressed in mammalian expression system assessed as remaining enzyme activity at 10 uM by kinome scan assay
Ribosomal protein S6 kinase alpha-4 (Homo sapiens), sequence (O75676 whole entry, looked up): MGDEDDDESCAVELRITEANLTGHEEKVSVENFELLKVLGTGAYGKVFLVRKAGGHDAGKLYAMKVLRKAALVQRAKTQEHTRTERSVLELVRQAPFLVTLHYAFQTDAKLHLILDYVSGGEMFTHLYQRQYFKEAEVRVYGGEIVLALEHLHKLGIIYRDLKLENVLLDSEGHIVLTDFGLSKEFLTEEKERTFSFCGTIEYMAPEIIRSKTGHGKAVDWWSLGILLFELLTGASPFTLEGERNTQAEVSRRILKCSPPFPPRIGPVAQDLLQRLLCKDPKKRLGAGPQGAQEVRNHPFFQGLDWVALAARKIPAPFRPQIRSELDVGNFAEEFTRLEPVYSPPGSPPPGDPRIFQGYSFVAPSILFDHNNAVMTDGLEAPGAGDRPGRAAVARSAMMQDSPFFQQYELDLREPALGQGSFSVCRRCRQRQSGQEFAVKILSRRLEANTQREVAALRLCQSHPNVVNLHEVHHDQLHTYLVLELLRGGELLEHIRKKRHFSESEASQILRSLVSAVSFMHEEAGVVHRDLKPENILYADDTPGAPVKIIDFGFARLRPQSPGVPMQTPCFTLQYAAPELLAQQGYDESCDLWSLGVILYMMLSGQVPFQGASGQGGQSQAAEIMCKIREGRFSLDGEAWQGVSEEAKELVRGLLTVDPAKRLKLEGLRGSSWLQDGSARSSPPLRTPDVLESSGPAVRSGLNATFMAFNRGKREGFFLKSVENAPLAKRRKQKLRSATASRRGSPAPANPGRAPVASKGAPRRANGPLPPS

[15] = Toxicity in human pancreatic islets at >10 uM; conditions: pancreatic islet
[16] = target: Homeodomain-interacting protein kinase 3 (Homo sapiens) (UniProt Q9H422); test: Inhibition of human HIPK3 expressed in mammalian expression system assessed as remaining enzyme activity at 10 uM by kinome scan assay
[17] = target: Cyclin-dependent kinase-like 5 (Homo sapiens) (UniProt O76039); test: Inhibition of human CDKL5 expressed in mammalian expression system assessed as remaining enzyme activity at 10 uM by kinome scan assay
Cyclin-dependent kinase-like 5 (Homo sapiens), sequence (O76039 whole entry): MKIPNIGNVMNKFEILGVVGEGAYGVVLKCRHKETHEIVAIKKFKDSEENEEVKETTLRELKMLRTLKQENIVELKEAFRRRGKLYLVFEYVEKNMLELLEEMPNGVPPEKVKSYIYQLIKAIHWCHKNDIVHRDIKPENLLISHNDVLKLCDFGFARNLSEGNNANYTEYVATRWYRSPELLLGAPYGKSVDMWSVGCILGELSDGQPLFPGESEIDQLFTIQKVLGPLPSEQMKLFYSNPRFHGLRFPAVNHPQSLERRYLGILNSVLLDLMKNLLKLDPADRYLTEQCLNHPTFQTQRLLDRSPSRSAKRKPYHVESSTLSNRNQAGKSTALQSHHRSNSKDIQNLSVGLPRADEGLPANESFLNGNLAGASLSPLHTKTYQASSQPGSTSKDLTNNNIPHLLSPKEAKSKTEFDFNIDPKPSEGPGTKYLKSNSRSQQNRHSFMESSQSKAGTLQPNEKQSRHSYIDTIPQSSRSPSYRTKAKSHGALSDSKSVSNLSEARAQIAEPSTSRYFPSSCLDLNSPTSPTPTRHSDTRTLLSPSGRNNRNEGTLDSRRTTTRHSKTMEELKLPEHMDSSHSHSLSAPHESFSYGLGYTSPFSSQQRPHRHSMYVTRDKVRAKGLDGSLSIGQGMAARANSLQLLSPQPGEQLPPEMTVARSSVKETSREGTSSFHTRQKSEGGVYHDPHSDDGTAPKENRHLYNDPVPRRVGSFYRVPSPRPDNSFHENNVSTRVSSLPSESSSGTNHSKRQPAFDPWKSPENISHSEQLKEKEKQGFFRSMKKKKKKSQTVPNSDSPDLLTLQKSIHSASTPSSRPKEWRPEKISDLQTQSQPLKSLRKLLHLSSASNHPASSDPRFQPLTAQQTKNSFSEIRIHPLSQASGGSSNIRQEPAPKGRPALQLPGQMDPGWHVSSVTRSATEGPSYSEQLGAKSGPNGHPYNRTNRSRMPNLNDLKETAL

[18] = target: Casein kinase II subunit alpha (Homo sapiens) (UniProt P68400); test: Inhibition of human CSNK2A1 expressed in mammalian expression system assessed as remaining enzyme activity at 10 uM by kinome scan assay
[19] = target: Serine/threonine-protein kinase pim-2 (Homo sapiens) (UniProt Q9P1W9); test: Inhibition of human PIM2 expressed in bacterial expression system assessed as remaining enzyme activity at 10 uM by kinome scan assay
Serine/threonine-protein kinase pim-2 (Homo sapiens), sequence (Q9P1W9 whole entry, looked up, canonical isoform): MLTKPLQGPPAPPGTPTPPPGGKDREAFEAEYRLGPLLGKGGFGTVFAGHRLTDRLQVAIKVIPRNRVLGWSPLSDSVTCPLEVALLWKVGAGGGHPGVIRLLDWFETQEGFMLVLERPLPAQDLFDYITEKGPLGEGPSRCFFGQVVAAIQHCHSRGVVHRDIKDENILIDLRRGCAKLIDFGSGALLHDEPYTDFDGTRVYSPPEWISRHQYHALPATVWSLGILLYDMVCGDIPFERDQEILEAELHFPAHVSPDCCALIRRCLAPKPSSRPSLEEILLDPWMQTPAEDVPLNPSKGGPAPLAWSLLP

[20] = target: Casein kinase I isoform alpha (Homo sapiens) (UniProt P48729); test: Inhibition of human CSNK1A1 expressed in mammalian expression system assessed as remaining enzyme activity at 10 uM by kinome scan assay
[21] = target: Death-associated protein kinase 1 (Homo sapiens) (UniProt P53355); test: Inhibition of human DAPK1 expressed in bacterial expression system assessed as remaining enzyme activity at 10 uM by kinome scan assay
Death-associated protein kinase 1 (Homo sapiens), sequence (P53355 whole entry, looked up): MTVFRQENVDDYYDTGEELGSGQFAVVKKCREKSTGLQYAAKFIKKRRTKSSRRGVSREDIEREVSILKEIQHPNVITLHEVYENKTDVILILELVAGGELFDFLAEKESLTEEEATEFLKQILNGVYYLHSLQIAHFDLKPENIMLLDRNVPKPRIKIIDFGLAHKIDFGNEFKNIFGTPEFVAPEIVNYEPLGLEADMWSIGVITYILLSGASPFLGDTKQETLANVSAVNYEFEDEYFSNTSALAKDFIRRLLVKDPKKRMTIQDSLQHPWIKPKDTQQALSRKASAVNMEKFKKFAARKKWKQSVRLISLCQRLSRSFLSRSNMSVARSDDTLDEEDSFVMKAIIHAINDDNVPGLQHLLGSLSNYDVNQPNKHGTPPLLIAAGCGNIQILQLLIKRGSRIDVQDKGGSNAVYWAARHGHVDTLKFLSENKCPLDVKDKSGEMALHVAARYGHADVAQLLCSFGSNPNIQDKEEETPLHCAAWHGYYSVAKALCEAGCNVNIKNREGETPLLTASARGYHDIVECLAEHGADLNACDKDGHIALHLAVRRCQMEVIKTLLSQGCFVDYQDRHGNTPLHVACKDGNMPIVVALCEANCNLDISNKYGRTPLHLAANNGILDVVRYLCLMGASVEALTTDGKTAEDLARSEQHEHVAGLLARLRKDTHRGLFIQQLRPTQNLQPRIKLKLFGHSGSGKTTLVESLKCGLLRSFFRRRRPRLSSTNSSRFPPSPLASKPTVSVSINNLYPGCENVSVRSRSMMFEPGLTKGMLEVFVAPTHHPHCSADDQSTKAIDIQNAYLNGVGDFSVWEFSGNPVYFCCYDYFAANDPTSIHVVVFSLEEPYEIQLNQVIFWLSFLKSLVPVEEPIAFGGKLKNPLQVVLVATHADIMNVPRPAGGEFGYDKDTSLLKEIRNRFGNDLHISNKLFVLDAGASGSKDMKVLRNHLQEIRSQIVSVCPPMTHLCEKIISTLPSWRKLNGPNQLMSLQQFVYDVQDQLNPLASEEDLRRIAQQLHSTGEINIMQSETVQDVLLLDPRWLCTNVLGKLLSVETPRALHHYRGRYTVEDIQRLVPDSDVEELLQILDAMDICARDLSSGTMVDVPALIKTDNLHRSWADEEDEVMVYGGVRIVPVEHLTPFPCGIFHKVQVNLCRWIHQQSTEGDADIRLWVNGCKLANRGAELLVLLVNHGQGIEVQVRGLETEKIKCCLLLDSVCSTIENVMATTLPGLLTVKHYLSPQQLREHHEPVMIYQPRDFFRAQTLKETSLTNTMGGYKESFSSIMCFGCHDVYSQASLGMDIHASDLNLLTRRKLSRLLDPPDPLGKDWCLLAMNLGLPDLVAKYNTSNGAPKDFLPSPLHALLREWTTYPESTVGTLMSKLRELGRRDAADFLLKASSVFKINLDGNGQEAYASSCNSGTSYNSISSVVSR

[22] = target: Interleukin-1 receptor-associated kinase 1 (Homo sapiens) (UniProt P51617); test: Inhibition of human IRAK1 expressed in mammalian expression system assessed as remaining enzyme activity at 10 uM by kinome scan assay
[23] = target: Citron Rho-interacting kinase (Homo sapiens) (UniProt O14578); test: Inhibition of human CIT expressed in bacterial expression system assessed as remaining enzyme activity at 10 uM by kinome scan assay
[24] = target: Casein kinase I isoform gamma-2 (Homo sapiens) (UniProt P78368); test: Inhibition of human CSNK1G2 expressed in bacterial expression system assessed as remaining enzyme activity at 10 uM by kinome scan assay
Casein kinase I isoform gamma-2 (Homo sapiens), sequence (P78368 whole entry, looked up, canonical isoform): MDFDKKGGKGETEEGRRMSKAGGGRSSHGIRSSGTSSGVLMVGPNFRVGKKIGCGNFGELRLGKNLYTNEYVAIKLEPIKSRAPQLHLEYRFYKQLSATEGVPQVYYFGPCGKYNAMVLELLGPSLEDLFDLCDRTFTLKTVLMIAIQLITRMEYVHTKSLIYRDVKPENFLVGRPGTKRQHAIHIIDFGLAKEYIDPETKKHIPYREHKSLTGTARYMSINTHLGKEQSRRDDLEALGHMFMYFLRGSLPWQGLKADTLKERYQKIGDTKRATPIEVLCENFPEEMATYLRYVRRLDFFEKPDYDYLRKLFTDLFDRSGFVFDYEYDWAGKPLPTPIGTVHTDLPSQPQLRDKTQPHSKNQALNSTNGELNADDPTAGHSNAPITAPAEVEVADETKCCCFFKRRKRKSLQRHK

[25] = target: Serine/threonine-protein kinase 17B (Homo sapiens) (UniProt O94768); test: Inhibition of human DRAK2 expressed in bacterial expression system assessed as remaining enzyme activity at 10 uM by kinome scan assay
Serine/threonine-protein kinase 17B (Homo sapiens), sequence (O94768 whole entry): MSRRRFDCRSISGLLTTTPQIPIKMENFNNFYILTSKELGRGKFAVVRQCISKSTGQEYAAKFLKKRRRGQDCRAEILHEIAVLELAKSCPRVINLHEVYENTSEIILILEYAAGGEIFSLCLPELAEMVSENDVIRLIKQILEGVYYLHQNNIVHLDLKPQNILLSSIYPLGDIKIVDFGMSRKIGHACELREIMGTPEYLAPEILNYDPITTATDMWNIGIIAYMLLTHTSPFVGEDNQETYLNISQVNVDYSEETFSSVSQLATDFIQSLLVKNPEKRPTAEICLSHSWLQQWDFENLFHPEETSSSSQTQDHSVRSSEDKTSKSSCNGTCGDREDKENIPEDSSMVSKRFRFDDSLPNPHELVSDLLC

[26] = target: Interleukin-1 receptor-associated kinase 3 (Homo sapiens) (UniProt Q9Y616); test: Inhibition of human IRAK3 expressed in bacterial expression system assessed as remaining enzyme activity at 10 uM by kinome scan assay
[27] = target: Phosphatidylinositol 5-phosphate 4-kinase type-2 gamma (Homo sapiens) (UniProt Q8TBX8); test: Inhibition of human PIP5K2C expressed in mammalian expression system assessed as remaining enzyme activity at 10 uM by kinome scan assay
[28] = target: Casein kinase II subunit alpha' (Homo sapiens) (UniProt P19784); test: Inhibition of human CSNK2A2 expressed in mammalian expression system assessed as remaining enzyme activity at 10 uM by kinome scan assay
[29] = target: Phosphatidylinositol 4-kinase beta (Homo sapiens) (UniProt Q9UBF8); test: Inhibition of human PIK4CB expressed in mammalian expression system assessed as remaining enzyme activity at 10 uM by kinome scan assay
[30] = target: Cyclin-dependent kinase 19 (Homo sapiens) (UniProt Q9BWU1); test: Inhibition of human CDK11 expressed in bacterial expression system assessed as remaining enzyme activity at 10 uM by kinome scan assay
[31] = target: Dual specificity tyrosine-phosphorylation-regulated kinase 1B (Homo sapiens) (UniProt Q9Y463); test: Inhibition of human DYRK1B expressed in bacterial expression system assessed as remaining enzyme activity at 10 uM by kinome scan assay

Question: For `COc1ccc2c(c1)[nH]c1c(CO)nccc12`, which inhibition [1] is on record?
Answer: Active

Question: And the Activity (Pancreatic islet [2])?
Answer: Active

Question: And the Activity (Pancreatic islet [3])?
Answer: Dose-dependent effect

Question: What about the Activity (Pancreatic islet [4]) of the same compound?
Answer: Active

Question: And the Activity [5]?
Answer: Non-Toxic

Question: Which Activity [6] does the source give for `COc1ccc2c(c1)[nH]c1c(C)nc(CO)cc12` here?
Answer: 0%

Question: And the inhibition [1]?
Answer: Active

Question: What about the Activity (Pancreatic islet [2]) of the same compound?
Answer: Active

Question: What about the Activity (Pancreatic islet [3]) of the same compound?
Answer: Dose-dependent effect

Question: And the Activity (Pancreatic islet [4])?
Answer: Active

Question: And the Activity [5]?
Answer: Non-Toxic

Question: Which Activity (Pancreatic islet [2]) does the source give for `COc1ccc2c(c1)[nH]c1c(C(C)=O)nccc12` here?
Answer: Active

Question: For `COc1ccc2c(c1)[nH]c1c(Cl)nccc12`, which Activity (Pancreatic islet [2]) is on record?
Answer: Active

Question: What about the Activity (Pancreatic islet [4]) of the same compound?
Answer: Active

Question: With `COc1ccc2c(c1)[nH]c1c(N3CCC3)nccc12` as the compound, how does the Activity (Pancreatic islet [4]) read?
Answer: Active

Question: For `COc1ccc2c(c1)[nH]c1c(N3CCCC3)nccc12`, which Activity (Pancreatic islet [4]) is on record?
Answer: inactive

Question: With `COc1ccc2c(c1)[nH]c1c(N3CCCC3Cc3ccccc3)nccc12` (stereo not given) as the compound, how does the Activity (Pancreatic islet [4]) read?
Answer: inactive

Question: Which Activity (Pancreatic islet [4]) does the source give for `COc1ccc2c(c1)[nH]c1c(N3CCCC3c3ccccc3)nccc12` (stereo not given) here?
Answer: inactive

Question: What does the source list for `COc1ccc2c(c1)[nH]c1c(C)nccc12` [HARMINE]?
Answer: Activity [7]: 72%; Activity [8]: 69%; Activity [9]: 78%; Activity [10]: 21%; Activity [11]: 45%; Activity [12]: 21%; Activity [13]: 8.6%; Activity [14]: 40%; Activity [15]: Toxic; Activity [16]: 9.4%; Activity [17]: 100%; Activity [18]: 11%; Activity [19]: 39%; Activity [20]: 15%; Activity [21]: 78%; Activity [6]: 55%; Activity [22]: 17%; Activity [23]: 29%; Activity [24]: 19%; Activity [25]: 73%; Activity [26]: 15%; Activity (Pancreatic islet [4]): Active; Activity [27]: 36%; Activity [28]: 23%; Activity [29]: 12%; Activity [30]: 83%; Activity [31]: 6.1%
